Assay results as given in ChEMBL document CHEMBL3352730, “Synthesis and effects on cell viability of flavonols and 3-methyl ether derivatives on human leukemia cells” (Eur J Med Chem, 2014).
The source made the active and inactive calls. The rule behind the calls is not given here.

What was measured:
U-937 [1] = assay: Induction of apoptosis in human U937 cells assessed as pro-caspase-3 cleavage by Western blotting method; type: functional, cell-based
How it was run: (§1)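 Cells were exposed to a range of compound concentrations and harvested at 24 h. Lysates were immunoblotted for caspase proforms and cleaved forms, and for Bcl-2 family proteins.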

MOLT-3 [2] = assay: Induction of apoptosis in human MOLT3 cells assessed as pro-caspase-9 cleavage by Western blotting method; type: functional, cell-based; how it was run: as §1
Raji = assay: Cytotoxicity against human Raji cells after 72 hrs by MTT assay; type: functional, cell-based
How it was run: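 MTT colorimetric assay with 72 h continuous exposure. IC50 was fitted per experiment by non-linear regression. Values are means with SE from at least three independent experiments, each run in triplicate.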

[3] = biological target: c-Jun N-terminal kinase, JNK (Homo sapiens) (UniProt P45983+P53779+P45984); assay: Increase in JNK/SAPK phosphorylation in human HL60 cells at 10 to 30 uM after 2 to 6 hrs by Western blotting method; type: cell-based; details: HL-60
How it was run: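 HL-60 cells were incubated for a time course. Extracts were immunoblotted with phospho-specific antibodies for ERK 1/2, JNK/SAPK and p38MAPK. Membranes were then stripped and reprobed for the total kinases as loading controls.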

U-937 [4] = assay: Induction of cell cycle arrest in human U937 cells assessed as accumulation at G1 phase at 1 uM after 48 hrs by propidium iodide staining based flow cytometry (reference value: 51.9 +/- 0.9%); type: functional
HL-60 [5] = assay: Induction of cell cycle arrest in human HL60 cells assessed as accumulation at G1 phase at 3 uM after 24 hrs by propidium iodide staining based flow cytometry (reference value: 53 +/- 1.1%); type: functional
U-937 [6] = assay: Induction of cell cycle arrest in human U937 cells assessed as accumulation at G1 phase at 3 uM after 12 hrs by propidium iodide staining based flow cytometry (reference value: 45.8 +/- 0.8%); type: functional
U-937 [7] = assay: Induction of cell cycle arrest in human U937 cells assessed as accumulation at G2/M phase at 3 uM after 48 hrs by propidium iodide staining based flow cytometry (reference value: 19.1 +/- 1.1%); type: functional
MOLT-3 [8] = assay: Reduction in Bid expression in human MOLT3 cells by Western blotting method; type: functional, cell-based
How it was run: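 Cells (HL-60, Molt-3 or U937) were incubated with increasing concentrations of compound and harvested at 24 h. Cell lysates were then immunoblotted for Bid and other Bcl-2 family members.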

U-937 [9] = assay: Increase in DR4 expression in human U937 cells at 10 30 uM after 24 hrs by immunoblotting method; type: functional, cell-based
How it was run: (§2)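 HL-60 and U937 cells were treated with increasing concentrations for 24 h. Lysates were immunoblotted for TRAIL, DR4 and DR5.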

HL-60 [10] = assay: Induction of cell cycle arrest in human HL60 cells assessed as accumulation at S phase at 1 uM after 24 hrs by propidium iodide staining based flow cytometry (reference value: 17.9 +/- 0.6%); type: functional
HL-60 [11] = assay: Induction of cell cycle arrest in human HL60 cells assessed as accumulation at G1 phase at 3 uM after 48 hrs by propidium iodide staining based flow cytometry (reference value: 60.4 +/- 0.4%); type: functional
U-937 [12] = assay: Induction of cell cycle arrest in human U937 cells assessed as accumulation at subG1 phase at 3 uM after 48 hrs by propidium iodide staining based flow cytometry (reference value: 6.7 +/- 0.3%); type: functional
HL-60 [13] = assay: Induction of cell cycle arrest in human HL60 cells assessed as accumulation at G2/M phase at 3 uM after 48 hrs by propidium iodide staining based flow cytometry (reference value: 17.9 +/- 0.7%); type: functional
U-937 [14] = assay: Induction of cell cycle arrest in human U937 cells assessed as accumulation at S phase at 3 uM after 48 hrs by propidium iodide staining based flow cytometry (reference value: 18.9 +/- 0.2%); type: functional
HL-60 [15] = assay: Induction of apoptosis in human HL60 cells assessed as DNA fragmentation at 30 uM after 24 hrs by ethidium bromide staining based agarose gel electrophoresis method; type: functional, cell-based
How it was run: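 HL-60 cells were treated for 24 h. Genomic DNA was extracted, run on an agarose gel, stained with ethidium bromide and viewed under UV.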

HL-60 [16] = assay: Induction of apoptosis in human HL60 cells assessed as increase in caspase 9 activity using LEHD-pNA substrate at 10 uM after 24 hrs; type: functional
How it was run: (§3)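 Cells were given 10 µM for 24 h. Lysates were assayed for cleavage of DEVD-pNA (caspase-3/7), IETD-pNA (caspase-8) and LEHD-pNA (caspase-9). Results are expressed as fold over control, from three independent experiments in triplicate.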

HL-60 [17] = assay: Induction of cell cycle arrest in human HL60 cells assessed as accumulation at G1 phase at 1 uM after 12 hrs by propidium iodide staining based flow cytometry (reference value: 57.2 +/- 0.9%); type: functional
HL-60 [18] = assay: Increase in DR4 expression in human HL60 cells at 10 30 uM after 24 hrs by immunoblotting method; type: functional, cell-based; how it was run: as §2
HL-60 [19] = assay: Induction of cell cycle arrest in human HL60 cells assessed as accumulation at G1 phase at 3 uM after 12 hrs by propidium iodide staining based flow cytometry (reference value: 57.2 +/- 0.9%); type: functional
U-937 [20] = assay: Induction of apoptosis in human U937 cells assessed as pro-caspase-8 processing at 3 and 10 uM after 6 to 24 hrs by immunoblotting method; type: functional, cell-based
How it was run: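 Kinetic and dose-response experiment: cells were treated with the indicated concentrations and harvested at the indicated times. Pro-caspase-8 and -9 cleavage was detected by immunoblotting with antibodies that bind both the proenzyme and the cleaved fragments.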

HL-60 [21] = assay: Induction of apoptosis in human HL60 cells assessed as pro-caspase-9 cleavage by Western blotting method; type: functional, cell-based; how it was run: as §1
U-937 [22] = assay: Induction of cell cycle arrest in human U937 cells assessed as accumulation at S phase at 3 uM after 24 hrs by propidium iodide staining based flow cytometry (reference value: 18.6 +/- 0.3%); type: functional
MOLT-3 [23] = assay: Induction of apoptosis in human MOLT3 cells assessed as increase in caspase 8 activity using IETD-pNA substrate at 10 uM after 24 hrs; type: functional, cell-based; how it was run: as §3
U-937 [24] = assay: Induction of cell cycle arrest in human U937 cells assessed as accumulation at G1 phase at 1 uM after 24 hrs by propidium iodide staining based flow cytometry (reference value: 49.8 +/- 1.5%); type: functional
HL-60 [25] = assay: Induction of cell cycle arrest in human HL60 cells assessed as accumulation at subG1 phase at 10 uM after 48 hrs by propidium iodide staining based flow cytometry (reference value: 3.7 +/- 0.1%); type: functional
HL-60 [26] = assay: Induction of apoptosis in human HL60 cells assessed as increase in caspase 3/7 activity DEVD-pNA substrate at 10 uM after 24 hrs; type: functional; how it was run: as §3
U-937 [27] = assay: Induction of cell cycle arrest in human U937 cells assessed as accumulation at subG1 phase at 10 uM after 12 hrs by propidium iodide staining based flow cytometry (reference value: 4.6 +/- 0.9%); type: functional
HL-60 [28] = assay: Induction of cell cycle arrest in human HL60 cells assessed as accumulation at subG1 phase at 3 uM after 48 hrs by propidium iodide staining based flow cytometry (reference value: 3.7 +/- 0.1%); type: functional
U-937 [29] = assay: Induction of cell cycle arrest in human U937 cells assessed as accumulation at S phase at 10 uM after 24 hrs by propidium iodide staining based flow cytometry (reference value: 18.6 +/- 0.3%); type: functional

## O=c1c(O)c(-c2ccc(Br)cc2)oc2ccccc12
U-937 [1]
  Activity: inactive
MOLT-3 [2]
  Activity: Active
Raji
  IC50: 5.8 µM
[3]
  Activity: Active
U-937 [4]
  Activity: 49%
HL-60 [5]
  Activity: 50.1%
U-937 [6]
  Activity: 46.6%
U-937 [7]
  Activity: 19%
MOLT-3 [8]
  Activity: Active
U-937 [9]
  Activity: Active
HL-60 [10]
  Activity: 20.7%
HL-60 [11]
  Activity: 40.4%
U-937 [12]
  Activity: 16.3%
HL-60 [13]
  Activity: 18%
U-937 [14]
  Activity: 21.2%
HL-60 [15]
  Activity: Active
HL-60 [16]
  fold change (FC): 1.8
HL-60 [17]
  Activity: 56.2%
HL-60 [18]
  Activity: Active
HL-60 [19]
  Activity: 56.7%
U-937 [20]
  Activity: Active
HL-60 [21]
  Activity: Active
U-937 [22]
  Activity: 24.7%
MOLT-3 [23]
  Activity: Active
U-937 [24]
  Activity: 47.4%
HL-60 [25]
  Activity: 56.7%
HL-60 [26]
  fold change (FC): 4.5
U-937 [27]
  Activity: 4.3%
HL-60 [28]
  Activity: 14.3%
U-937 [29]
  Activity: 23.7%
